Data from ChEMBL document CHEMBL4219175, “Synthesis and biological evaluation of aminothiazoles against Histoplasma capsulatum and Cryptococcus neoformans” (Bioorg Med Chem, 2018).
≈ marks a conversion by molar mass, not a printed value.

Tests used:
Histoplasma capsulatum [1] = experiment: Antifungal activity against Histoplasma capsulatum G217B ATCC 26032 at pH 7 measured over 5 days; type: functional, organism-based; settings: G217B ATCC 26032, 120 h
Summary of the method: (§1)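 Yeasts pre-grown in HMM (37 °C, 5% CO2) to exponential phase, counted by hemacytometer, diluted into RPMI buffered with 25 mM HEPES (pH 7.0) or 25 mM MOPS (pH 5.0) at 5 x 10^5 per well; two-fold dilutions 40 to 0.078 µM, 37 °C, agitated twice daily. A595 read over 5 days, normalized to DMSO controls; 4-day data fitted by 4-parameter regression for IC50; MIC = ≤10% growth.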

Cryptococcus neoformans [2] = experiment: Antifungal activity against wild type fluconazole-sensitive Cryptococcus neoformans serotype A H99 at pH 7 measured over 4 days; type: functional, organism-based; settings: var grubii H99 , 96 h
Summary of the method: (§2)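 YPD-grown exponential-phase yeasts, hemacytometer-counted, diluted into RPMI buffered to pH 7.0 with 25 mM HEPES (or pH 5.0 with […] for pH comparison) at 2 x 10^3 per well; two-fold series 40 to 0.078 µM, 37 °C, agitated twice daily. A595 followed over 4 days versus DMSO controls; day-3 turbidity fitted by 4-parameter regression for IC50; MIC = growth ≤10% of untreated.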

Histoplasma capsulatum [3] = experiment: Antifungal activity against Histoplasma capsulatum G217B ATCC 26032 at pH 5 measured over 5 days; type: functional, organism-based; settings: G217B ATCC 26032, 120 h; summary of the method: as §1
P388D1 = experiment: Cytotoxicity against mouse P388D1 cells assessed as reduction in cell viability after 72 hrs by resazurin-based fluorescence assay; settings: P388D1, 72 h
Summary of the method: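 P388D1 cells in Ham's F-12 + 10% FBS + 2 mM L-glutamine seeded at 5 x 10^3 per well, adhered overnight, exposed to compounds 80 to 0.3 µM for 72 h. Viability read as resorufin fluorescence (530/590 nm) after 0.1 mM resazurin, pre-saturation time points, versus untreated cells; three biological replicates; IC50 by non-linear regression.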

Cryptococcus neoformans [4] = experiment: Antifungal activity against wild type fluconazole-sensitive Cryptococcus neoformans serotype A H99 at pH 5 measured over 4 days; type: functional, organism-based; settings: var grubii H99 , 96 h; summary of the method: as §2
[5] = Ratio of aqueous solubility at pH 5 to aqueous solubility at pH 7; type: physicochemical; settings: buffer
[6] = Aqueous solubility of the compound at pH 7; type: physicochemical; settings: aqueous medium
[7] = Aqueous solubility of the compound at pH 5; type: physicochemical; settings: aqueous medium
[8] = Therapeutic index, ratio of IC50 for mouse P388D1 cells to IC50 for Histoplasma capsulatum G217B ATCC 26032; type: toxicity; settings: read-out: Ratio IC50
Summary of the method: (§3)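 Ratio of P388D1 IC50 (72 h resazurin viability, 80 to 0.3 µM) to yeast IC50 from RPMI/HEPES pH 7.0 broth dilution with A595 turbidity and 4-parameter regression.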

Cryptococcus neoformans [9] = experiment: Antifungal activity against fluconazole-resistant Cryptococcus neoformans serotype A MRL862 harboring erg11 mutant measured over 4 days; type: functional, organism-based; settings: MRL862, 96 h; summary of the method: as §2
[10] = Therapeutic index, ratio of IC50 for mouse P388D1 cells to IC50 for wild type Cryptococcus neoformans serotype A H99; type: toxicity; settings: read-out: Ratio IC50; summary of the method: as §3
Cryptococcus neoformans [11] = experiment: Antifungal activity against wild-type fluconazole-sensitive Cryptococcus neoformans serotype D B3501 measured over 4 days; type: functional, organism-based; settings: B3501, 96 h; summary of the method: as §2
Cryptococcus neoformans [12] = experiment: Antifungal activity against fluconazole-resistant Cryptococcus neoformans serotype A TES9 harboring erg11 mutant measured over 4 days; type: functional, organism-based; settings: TES9, 96 h; summary of the method: as §2
Histoplasma capsulatum [13] = experiment: Antifungal activity against RFP expressing Histoplasma capsulatum infected in LacZ-expressing mouse P388D1 cells incubated for 6 days measured daily by fluorescence assay; type: functional, organism-based; settings: for MIC: 144 h; for IC50: P388D1, 144 h
Summary of the method: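 LacZ-expressing P388D1 macrophages (3x10^4 per well, adhered 3 h) infected with RFP Histoplasma yeasts at MOI 1:2 for 3 h, medium replaced with F-12 + 10% serum, overnight at 37 °C, then compound gradient added for 6 days. RFP fluorescence (530/590 nm) read daily; day-4 values relative to untreated infected cells fitted by non-linear regression; triplicate.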

SMILES	IC50 (Histoplasma capsulatum [1]) [nM]	MIC90 (Histoplasma capsulatum [1]) [µM]	IC50 (Cryptococcus neoformans [2]) [nM]	MIC90 (Cryptococcus neoformans [2]) [µM]	IC50 (P388D1) [nM]	selectivity ratio [8]	IC50 (Cryptococcus neoformans [9]) [nM]	MIC90 (Cryptococcus neoformans [9]) [µM]	selectivity ratio [10]	IC50 (Cryptococcus neoformans [11]) [nM]	MIC90 (Cryptococcus neoformans [11]) [µM]	IC50 (Cryptococcus neoformans [12]) [nM]	MIC90 (Cryptococcus neoformans [12]) [µM]	further results
O=C(Nc1ncc(Cc2cccc3c2CCCC3)s1)C1CCCCC1	> 20000	> 40	> 20000	> 40	–	–	–	–	–	–	–	–	–	–
O=C(CCC1CCCCC1)Nc1ncc(Cc2ccccn2)s1	8090	20 (≈ 6.59 µg/mL)	> 20000	–	> 40000	> 5	–	–	–	–	–	–	–	IC50 (Histoplasma capsulatum [3]): > 20000 nM; MIC90 (Histoplasma capsulatum [3]): > 40 µM; IC50 (Cryptococcus neoformans [4]): > 20000 nM; MIC90 (Cryptococcus neoformans [4]): > 40 µM; Ratio [5]: 1.5; solubility [6]: 40 µg/mL (≈ 121 µM); solubility [7]: 60 µg/mL (≈ 182 µM)
O=C(Nc1ncc(Cc2cccc3ccoc23)s1)C1CCCCC1	420	1.25 (≈ 0.426 µg/mL)	620	2.5 (≈ 0.851 µg/mL)	> 40000	> 95	150	0.63 (≈ 0.214 µg/mL)	> 65	320	0.63 (≈ 0.214 µg/mL)	410	0.63 (≈ 0.214 µg/mL)	–
O=C(CCC1CCCCC1)Nc1ncc(Cc2cccc3sccc23)s1	200	0.31 (≈ 0.119 µg/mL)	> 20000	> 40	> 40000	> 200	–	–	–	–	–	–	–	–
O=C(Nc1ncc(Cc2ccnc3ccccc23)s1)C1CCCCC1	3050	–	3240	–	13900	5	–	–	5	–	–	–	–	IC50 (Histoplasma capsulatum [3]): 16800 nM; MIC90 (Histoplasma capsulatum [3]): 40 µM (≈ 14.1 µg/mL); IC50 (Cryptococcus neoformans [4]): 4290 nM; MIC90 (Cryptococcus neoformans [4]): 10 µM (≈ 3.51 µg/mL); Ratio [5]: 1.9; solubility [6]: 70 µg/mL (≈ 199 µM); solubility [7]: 130 µg/mL (≈ 370 µM)
OC(Cn1cncn1)(Cn1cncn1)c1ccc(F)cc1F [FLUCONAZOLE]	–	–	950	4.08 (≈ 1.25 µg/mL)	–	–	14600	32.7 (≈ 10 µg/mL)	–	130	2.04 (≈ 0.625 µg/mL)	27400	65.4 (≈ 20 µg/mL)	–
O=C(CCC1CCCCC1)Nc1ncc(Cc2cccc3ccoc23)s1	400	0.63 (≈ 0.232 µg/mL)	> 20000	> 40	17800	44	–	–	–	–	–	–	–	–
CCc1cnc(NC(=O)CCC2CCCCC2)s1	> 20000	> 40	> 20000	> 40	–	–	–	–	–	–	–	–	–	–
O=C(Nc1ncc(Cc2cccc3ccsc23)s1)C1CCCCC1	200	0.31 (≈ 0.111 µg/mL)	340	0.63 (≈ 0.225 µg/mL)	> 40000	> 200	200	0.63 (≈ 0.225 µg/mL)	> 118	270	0.63 (≈ 0.225 µg/mL)	230	0.63 (≈ 0.225 µg/mL)	MIC (Histoplasma capsulatum [13]): 2.5 µM (≈ 0.891 µg/mL); IC50 (Histoplasma capsulatum [13]): 1380 nM
CCc1cnc(NC(=O)C2CCCCC2)s1	> 20000	> 40	> 20000	> 40	–	–	–	–	–	–	–	–	–	–
O=C(Nc1ncc(CC2CCCC2)s1)C1CCCCC1	760	1.25 (≈ 0.366 µg/mL)	> 20000	> 40	> 40000	> 53	–	–	–	–	–	–	–	–
O=C(Nc1ncc(Cc2cccc3sccc23)s1)C1CCCCC1	200	0.31 (≈ 0.111 µg/mL)	210 to 370	0.63 to 1.25 (≈ 0.225 to 0.446 µg/mL)	> 40000	> 200	130	0.31 (≈ 0.111 µg/mL)	> 108	160	0.63 (≈ 0.225 µg/mL)	190	0.31 (≈ 0.111 µg/mL)	MIC (Histoplasma capsulatum [13]): 2.5 µM (≈ 0.891 µg/mL); IC50 (Histoplasma capsulatum [13]): 1210 nM
O=C(CCC1CCCCC1)Nc1ncc(Cc2cccc3nsnc23)s1	> 20000	> 40	> 20000	> 40	–	–	–	–	–	–	–	–	–	–
O=C(Nc1ncc(Cc2cccc3c2CCC3)s1)C1CCCCC1	250	0.63 (≈ 0.215 µg/mL)	410	1.25 (≈ 0.426 µg/mL)	> 40000	> 160	370	1.25 (≈ 0.426 µg/mL)	> 98	420	1.25 (≈ 0.426 µg/mL)	450	1.25 (≈ 0.426 µg/mL)	–
O=C(Nc1ncc(Cc2ccncc2)s1)C1CCCCC1	> 20000	–	> 20000	–	–	–	–	–	–	–	–	–	–	IC50 (Histoplasma capsulatum [3]): > 20000 nM; MIC90 (Histoplasma capsulatum [3]): > 40 µM; IC50 (Cryptococcus neoformans [4]): > 20000 nM; MIC90 (Cryptococcus neoformans [4]): > 40 µM; Ratio [5]: 3.4; solubility [6]: 350 µg/mL (≈ 1160 µM); solubility [7]: 1190 µg/mL (≈ 3950 µM)
